{
  "source": "ChEMBL document CHEMBL4480404",
  "about": "“Discovery of Lipophilic Bisphosphonates That Target Bacterial Cell Wall and Quinone Biosynthesis” (J Med Chem, 2019)",
  "key": {"[1]": {"assay": "Growth inhibition of HEK293 cells after 24 hrs by MTT assay", "format": "cell-based", "conditions": "human, read-out: ED50", "how_it_was_run": "(§1)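 HEK293 cells in DMEM (4.5 g/L glucose) with 10% FBS and 1% penicillin-streptomycin, seeded at 10⁵ cells/mL. Inhibitor from 10 mM stock diluted threefold across 10 wells; 37 °C for 24 or 96 h.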"}, "[2]": {"assay": "Lipophilicity, log D of the compound at pH 7.4", "format": "physicochemical", "conditions": "buffer"}, "[3]": {"test_system": "Staphylococcus aureus", "assay": "Antibacterial activity against Staphylococcus aureus Newman after 12 hrs", "format": "functional", "conditions": "read-out: ED50 (the source's name)", "how_it_was_run": "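Log-phase S. aureus culture in tryptic soy broth (OD600 ~0.3, then diluted 500-fold). Inhibitors two-fold serially diluted across 12 wells from a 100 µM–1 mM start; 37 °C, 200 rpm, 12 h; OD600 read for growth inhibition.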"}, "[4]": {"test_system": "Bacillus subtilis", "assay": "Antibacterial activity against Bacillus subtilis (Ehrenberg) Cohn ATCC 6051 after 12 hrs", "format": "functional", "conditions": "(Ehrenberg) Cohn ATCC 6051, 12 h, read-out: ED50 (the source's name)", "how_it_was_run": "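Log-phase LB culture (grown to OD600 ~0.3, then diluted 500-fold) exposed to two-fold serial dilutions of inhibitor starting at 100 µM–1 mM across 12 wells; 37 °C, 200 rpm shaking, 12 h. OD600 read and ED50 fitted; duplicate or triplicate.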"}, "[5]": {"test_system": "Mycolicibacterium smegmatis", "assay": "Antibacterial activity against Mycobacterium smegmatis MC2 155 ATCC 700084 after 48 hrs", "format": "functional", "conditions": "MC2 155 ATCC 700084, 48 h, read-out: ED50 (the source's name)", "how_it_was_run": "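Culture grown 36–48 h, diluted 1000-fold in Middlebrook 7H9 with 10% ADC, 0.5% glycerol, 0.05% Tween 80; inhibitors started at 100 µM–1 mM, threefold serial dilution across 10 wells; 37 °C, 200 rpm, 48 h; OD600 read-out.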"}, "[6]": {"test_system": "Bacillus anthracis", "assay": "Antibacterial activity against Bacillus anthracis Sterne after 12 hrs", "format": "functional", "conditions": "read-out: ED50 (the source's name)"}, "[7]": {"test_system": "Candida albicans", "assay": "microbe, parasite or virus in culture", "format": "functional", "conditions": "CAI-4, 12 h, read-out: ED50 (the source's name)"}, "[8]": {"assay": "Inhibition of Escherichia coli OPPS using IPP as substrate"}, "[9]": {"test_system": "Bacillus subtilis", "assay": "Antibacterial activity against Bacillus subtilis (Ehrenberg) Cohn ATCC 6051 in absence of fetal bovine serum after 12 hrs", "format": "functional", "conditions": "(Ehrenberg) Cohn ATCC 6051, 12 h, read-out: ED50 (the source's name)", "how_it_was_run": "(§2)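 Log-phase B. subtilis diluted 500-fold into LB containing 0%, 4% or 10% fetal bovine serum. Inhibitor threefold serially diluted across 12 wells from a 100 µM–1 mM start; incubated 12 h at 37 °C with 200 rpm shaking; growth inhibition by OD600.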"}, "[10]": {"test_system": "Bacillus subtilis", "assay": "Antibacterial activity against Bacillus subtilis (Ehrenberg) Cohn ATCC 6051 in presence of 10% fetal bovine serum after 12 hrs", "format": "functional", "conditions": "(Ehrenberg) Cohn ATCC 6051, 12 h, read-out: ED50 (the source's name)", "how_it_was_run": "as §2"}, "[11]": {"assay": "Growth inhibition of HEK293 cells after 96 hrs by MTT assay", "format": "cell-based", "conditions": "human, read-out: ED50", "how_it_was_run": "as §1"}, "[12]": {"target": "T1, Farnesyl pyrophosphate synthase (Homo sapiens, UniProt P14324)", "T1 sequence (P14324 whole entry)": "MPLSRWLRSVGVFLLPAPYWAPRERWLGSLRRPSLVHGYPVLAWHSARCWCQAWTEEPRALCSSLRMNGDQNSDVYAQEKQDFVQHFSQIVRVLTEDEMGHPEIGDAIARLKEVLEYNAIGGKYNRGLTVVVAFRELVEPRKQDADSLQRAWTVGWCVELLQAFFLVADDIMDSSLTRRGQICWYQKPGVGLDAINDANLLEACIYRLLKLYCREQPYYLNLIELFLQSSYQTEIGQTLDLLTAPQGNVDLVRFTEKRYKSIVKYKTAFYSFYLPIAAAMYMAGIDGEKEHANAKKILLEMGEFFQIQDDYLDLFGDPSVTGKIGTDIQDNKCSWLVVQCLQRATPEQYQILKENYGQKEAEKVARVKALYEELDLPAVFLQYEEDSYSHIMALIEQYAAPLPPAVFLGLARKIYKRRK", "assay": "Inhibition of human FPPS using IPP and GPP as substrate", "how_it_was_run": "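Expressed HsFPPS at 0.15 μM with 50 μM IPP and 50 μM GPP, 25°C, in 20 mM HEPES pH 7.5, 150 mM NaCl, 500 μM MgCl2. Enzyme preincubated 30 min at room temperature with serially diluted compound. Continuous MESG/PNP phosphate-release read-out, with pyrophosphatase added. At least 3 runs on different days; pooled data fitted by nonlinear regression for IC50.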"}},
  "data": [
    {"molecule": "CC(C)CCCC(C)CCNc1ccc[n+](CC(P(=O)([O-])O)P(=O)(O)O)c1", "note": "(stereo not given)", "values": [
      {"measurement": "GI50 at 24 h", "setting": "[1]", "value": 440, "unit": "µM"}
    ]},
    {"molecule": "CC(C)CCCC(C)CCc1csc(NCC(P(=O)(O)O)P(=O)(O)O)n1", "note": "(stereo not given)", "values": [
      {"measurement": "logD", "setting": "[2]; read-out: logD", "value": -2.36}
    ]},
    {"molecule": "CC(C)CCCC(C)CCOc1cccc(NCC(P(=O)(O)O)P(=O)(O)O)n1", "note": "(stereo not given)", "values": [
      {"measurement": "logD", "setting": "[2]; read-out: logD", "value": -2.24}
    ]},
    {"molecule": "CCCCCCCCOc1cccc(C(=O)Nc2ccc(F)cc2C(=O)O)c1", "values": [
      {"measurement": "EC50", "setting": "[3]", "value": "3 to 8", "unit": "µg/mL"},
      {"measurement": "EC50", "setting": "[4]", "value": "3 to 8", "unit": "µg/mL"},
      {"measurement": "EC50", "setting": "[5]", "value": "3 to 8", "unit": "µg/mL"},
      {"measurement": "EC50", "setting": "[6]", "value": "3 to 8", "unit": "µg/mL"},
      {"measurement": "EC50", "setting": "[7]", "value": "> 50", "unit": "µg/mL"}
    ]},
    {"molecule": "CC(C)CCCC(C)CCOc1ccc[n+](CC(O)(P(=O)([O-])O)P(=O)(O)O)c1", "note": "(stereo not given)", "values": [
      {"measurement": "GI50 at 24 h", "setting": "[1]", "value": 1100, "unit": "µM"}
    ]},
    {"molecule": "CC(C)CCCC(C)CCCc1cccc(NCC(P(=O)(O)O)P(=O)(O)O)n1", "note": "(stereo not given)", "values": [
      {"measurement": "EC50", "setting": "[3]", "value": 73, "unit": "µM"},
      {"measurement": "EC50", "setting": "[4]", "value": 60, "unit": "µM"},
      {"measurement": "EC50", "setting": "[5]", "value": 210, "unit": "µM"},
      {"measurement": "EC50", "setting": "[6]", "value": 6.9, "unit": "µM"},
      {"measurement": "GI50 at 24 h", "setting": "[1]", "value": 1100, "unit": "µM"},
      {"measurement": "logD", "setting": "[2]; read-out: logD", "value": -2}
    ]},
    {"molecule": "CC(C)CCCC(C)CCSc1ccc[n+](CC(P(=O)([O-])O)P(=O)(O)O)c1", "note": "(stereo not given)", "values": [
      {"measurement": "GI50 at 24 h", "setting": "[1]", "value": 510, "unit": "µM"},
      {"measurement": "logD", "setting": "[2]", "value": -5.09}
    ]},
    {"molecule": "CCCCCCCCCCCCCc1ccc[n+](CC(P(=O)([O-])O)P(=O)(O)O)c1", "note": "(stereo not given)", "values": [
      {"measurement": "GI50 at 24 h", "setting": "[1]", "value": 48, "unit": "µM"},
      {"measurement": "logD", "setting": "[2]; read-out: logD", "value": -3.65}
    ]},
    {"molecule": "O=P(O)(O)C(O)(Cc1cccc(-c2cccc3c2oc2ccccc23)c1)P(=O)(O)O", "values": [
      {"measurement": "EC50", "setting": "[7]", "value": "> 50", "unit": "µg/mL"}
    ]},
    {"molecule": "CC(C)CCCC(C)CCCC(C)CCCC(C)CCOc1ccc[n+](CC(P(=O)([O-])O)P(=O)(O)O)c1", "note": "(stereo not given)", "values": [
      {"measurement": "logD", "setting": "[2]; read-out: logD", "value": -1.85}
    ]},
    {"molecule": "CC(C)CCCC(C)CCOc1ccnc(NCC(P(=O)(O)O)P(=O)(O)O)c1", "note": "(stereo not given)", "values": [
      {"measurement": "logD", "setting": "[2]; read-out: logD", "value": -2.31}
    ]},
    {"molecule": "CCCCCCCCCCOc1ccc[n+](CC(P(=O)([O-])O)P(=O)(O)O)c1", "note": "(stereo not given)", "values": [
      {"measurement": "EC50", "setting": "[7]", "value": "> 50", "unit": "µg/mL"},
      {"measurement": "IC50", "setting": "[8]", "value": "0.006 to 0.02", "unit": "µM"}
    ]},
    {"molecule": "O=P([O-])(O)C(C[n+]1ccc(-c2ccc3oc4ccccc4c3c2)cc1)P(=O)(O)O", "note": "(stereo not given)", "values": [
      {"measurement": "EC50", "setting": "[7]", "value": "> 50", "unit": "µg/mL"}
    ]},
    {"molecule": "CC(C)CCCC(C)CCOc1cc[n+](CC(P(=O)([O-])O)P(=O)(O)O)cc1", "note": "(stereo not given)", "values": [
      {"measurement": "GI50 at 24 h", "setting": "[1]", "value": "≥ 1000", "unit": "µM"},
      {"measurement": "EC50", "setting": "[9]", "value": 5.7, "unit": "µg/mL"},
      {"measurement": "EC50", "setting": "[10]", "value": 28, "unit": "µg/mL"},
      {"measurement": "GI50 at 96 h", "setting": "[11]", "value": 800, "unit": "µM"},
      {"measurement": "IC50", "setting": "[12]", "value": 100, "unit": "µM"},
      {"measurement": "logD", "setting": "[2]", "value": -5.82}
    ]},
    {"molecule": "CC(C)CCCC(C)CCCc1ccc[n+](CC(P(=O)([O-])O)P(=O)(O)O)c1", "note": "(stereo not given)", "values": [
      {"measurement": "GI50 at 24 h", "setting": "[1]", "value": 460, "unit": "µM"},
      {"measurement": "EC50", "setting": "[9]", "value": 2.4, "unit": "µg/mL"},
      {"measurement": "EC50", "setting": "[10]", "value": 1.7, "unit": "µg/mL"},
      {"measurement": "logD", "setting": "[2]", "value": -4.71}
    ]}
  ]
}
